This is a sample that favours compounds with a hit; in the whole collection about 3.5% have one here.
MrgX1 PAM: human MrgX1 positive allosteric modulation, primary screen; Q96LB2; MrgX1-HEK293, Fluo-4 calcium flux, FDSS; active compounds read high; B-score at 10 µM; actives 0.63% (n = 310,000); AID 588675;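 active means plate-corrected calcium response at least 3 library SD above typical, normal starting fluorescence, not activating the receptor alone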;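 further: compound read alongside a low EC10 to EC30 dose of BAM8-22 agonist; peak minus trough fluorescence over baseline measured at the second addition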
Target sequence (Q96LB2 whole entry, looked up): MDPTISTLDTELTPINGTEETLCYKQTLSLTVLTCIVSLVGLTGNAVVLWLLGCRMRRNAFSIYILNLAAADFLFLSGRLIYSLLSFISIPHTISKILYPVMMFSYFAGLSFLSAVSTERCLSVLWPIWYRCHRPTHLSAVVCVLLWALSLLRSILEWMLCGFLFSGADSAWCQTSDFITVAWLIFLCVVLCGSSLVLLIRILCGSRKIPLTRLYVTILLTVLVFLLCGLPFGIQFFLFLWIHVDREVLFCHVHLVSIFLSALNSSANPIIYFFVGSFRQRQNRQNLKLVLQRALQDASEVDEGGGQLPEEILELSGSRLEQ
MrgX1 antagonist: human MrgX1 receptor antagonism, primary screen. MRGX1-HEK293 calcium flux, Fluo-4, BAM8-22 antagonism; active compounds read low. B-score at 10 µM. actives 1.3% (n = 310,000). Q96LB2;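 active means calcium-response B-score plate-corrected more than 3 library SD below zero, starting fluorescence within 5 deviations, no agonist response on first addition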;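 further: peak minus trough fluorescence over baseline after final BAM8-22 challenge near maximal dose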
RGS4 pot: potentiators or activators of RGS4; HEK293 M3R/inducible RGS4, carbachol calcium flux Fluo4; active compounds read low; actives 0.92% (n = 310,000); B-score at 10 µM; AID 463111;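 active means B-score of the integrated calcium signal more than 4 SD below the library mean, with starting fluorescence not abnormally high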;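 further: negative B-score means reduced calcium response which marks RGS4 activation or potentiation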
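System: HEK293 FlpIn-TREx cells, stable M3R, doxycycline-inducible RGS4. Timing: overnight RGS4 induction, 30 min dye load 37 °C, 20 min compound RT. Also added: carbachol, ECmax concentration. Measured by: Fluo4 fluorescence kinetic imaging of calcium. Evaluation: integrated calcium ratio converted to B score.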
RGS4 inh: inhibitors of human RGS4; P49798; actives 0.45% (n = 310,000); B-score at 10 µM; HEK293 M3R/RGS4 inducible, Fluo-4 calcium flux; active compounds read high; triggered by carbachol at its EC20;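 active means B-score, a plate-corrected calcium signal, over three deviations above library mean, with baseline fluorescence within five deviations of library mean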;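 further: RGS4 expression induced by doxycycline in cells with stable M3 receptor; B-score is computed from the integrated fluorescence ratio over baseline after carbachol; higher B-score means a larger calcium signal and so more RGS4 inhibition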
Target sequence (P49798 whole entry, looked up): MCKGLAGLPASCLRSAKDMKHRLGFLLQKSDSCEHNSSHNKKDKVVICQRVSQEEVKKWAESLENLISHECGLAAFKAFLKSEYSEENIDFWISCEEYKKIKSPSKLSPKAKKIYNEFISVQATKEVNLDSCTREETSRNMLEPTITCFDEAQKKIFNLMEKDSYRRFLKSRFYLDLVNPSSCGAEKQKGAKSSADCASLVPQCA
MrgX1 agonist: human MrgX1 receptor agonism, primary screen; actives 0.44% (n = 310,000); AID 588627; MrgX1-HEK293 cells, Fluo-4 calcium fluorescence, agonist mode; active compounds read high; B-score at 10 µM;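 active means calcium response B-score plate-corrected fluorescence ratio at least 3 library SD, with starting fluorescence B-score inside 5 SD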
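System – MrgX1-expressing HEK293 cells · Incubation – cells plated overnight, dye loaded 0.5 h 37 °C, 0.5 h room temperature · Technique – kinetic Fluo-4 NW fluorescence of intracellular calcium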
MrgX1 allo conf: reconfirmed allosteric activator of human MrgX1 receptor | shares compounds with MrgX1 PAM | MrgX1-HEK293, Fluo-4 calcium fluorescence, FDSS | activation (ratio percentage), % at 10 µM | actives 13% (n = 1,200);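 active means ratio at least 3 SD above the weak peptide control, stable starting fluorescence, no direct agonism earlier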;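 further: compound followed by low BAM8-22 agonist challenge near EC20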
HEK293 Ca flux: counter-screen for MrgX1 antagonists: effect in parental HEK293 cells; shares compounds with MrgX1 antagonist; AID 624111; Fluo-4 calcium fluorescence, FDSS; fluorescence ratio F(max-min)/F0 at 10 µM; actives 2% (n = 4,000);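 active means duplicate-averaged calcium fluorescence ratio at least three times the standard deviation of buffer wells, a nonspecific response in parental cells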
HEK293 Ca counter: MrgX1 allosteric activator counter-screen hit in parental HEK293 cells. shares compounds with MrgX1 antagonist. parental HEK293 calcium flux, Fluo-4 fluorescence ratio; active compounds read high. fluorescence ratio F(max-min)/F0 at 10 µM. actives 0.4% (n = 4,000). AID 624114;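 active means calcium fluorescence ratio, averaged over duplicates, at least 3 SD of the buffer-well ratio, meaning a nonspecific response in receptor-free cells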;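 further: untransfected parental HEK293 lacking MrgX1 used as counterscreen for MrgX1 allosteric activators; fluorescence change taken during the second addition on a kinetic imager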
HEK293 Ca cntr2: counter-screen for MrgX1 activators: effect in parental HEK293 cells | shares compounds with MrgX1 antagonist | Fluo-4 calcium fluorescence (FDSS); active compounds read high | fluorescence ratio F(max-min)/F0 at 10 µM | actives 8.7% (n = 4,000);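 active means calcium fluorescence ratio at least three times the spread of buffer wells, meaning a non-specific response in parental cells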
The depositor's hits bear a star; i = inactive; · = not tested or not shown.

SMILES | MrgX1 PAM | MrgX1 antagonist | RGS4 pot | RGS4 inh | MrgX1 agonist | MrgX1 allo conf | HEK293 Ca flux | HEK293 Ca counter | HEK293 Ca cntr2
CCOc1ccc2[nH]c(C)c(CN3CCCCCC3)c(=O)c2c1 | i | i | i | i | i | · | · | · | ·
CC(=O)CS(=O)(=O)c1ccc(Oc2ccc(S(=O)(=O)CC(C)=O)cc2)cc1 | i | i | i | i | i | · | · | · | ·
COc1ccc(C(CC(=O)O)NS(=O)(=O)c2ccc3c(c2)NC(=O)CO3)cc1 (stereo unspecified) | i | i | i | i | i | · | · | · | ·
O=C(CSc1ccc(-c2ccncc2)nn1)N1CCCC1 | 13* | i | i | i | i | i | i | i | i
CSCC[C@H](NC(=O)[C@@H]1Cc2ccccc2CN1)C(=O)NC1CCCC1 | 8.5* | i | i | i | i | i | i | i | i
CC(=O)c1ccc(NC(=S)NC(=O)c2c(Cl)c(C)nn2C)cc1 | i | i | i | i | i | · | · | · | ·
CCCCCCOc1ccc(/C(C)=N/NC2=NCCN2)cc1[N+](=O)[O-] | i | i | i | i | i | · | · | · | ·
Cc1cc(N2CCCCC2)n2ncc(-c3ccc(Cl)cc3)c2n1 | i | i | i | i | i | · | · | · | ·
Cc1cc2c(N3CCCCC3C)ncnc2s1 (stereo unspecified) | 7.1* | i | i | i | i | i | i | i | i
O=c1ccn(CCc2c[nH]c3ccccc23)c2c1CCCC2 | i | i | i | i | i | · | · | · | ·
Cc1ccc(Nc2cc(C)nc3c(C)cccc23)cc1 | 7.3* | i | i | i | i | i | i | i | i
CCc1n[nH]c(=S)n1/N=C/C(C)=C\c1ccccc1 | 6.6* | i | i | i | i | i | i | i | i
O=C(CN1CCC(O)(c2cccc(F)c2)CC1)NCCc1c[nH]c2ccccc12 | 7.6* | i | i | i | i | i | i | i | i
Nc1ccc2c(c1)Oc1ccccc1C=C2 | 12* | i | i | i | i | i | i | i | 46*
Cc1ccc(OCC(=O)Nc2ccc(N3CCN(C(=O)c4ccco4)CC3)cc2)cc1C | 10* | i | i | i | i | i | i | i | i
COc1ccc(S(=O)(=O)N2CCCC(C(=O)N3CCOCC3)C2)cc1C (stereo unspecified) | i | i | i | i | i | · | · | · | ·
COc1cccc(N2CCN(c3ccc4nnc(CCC(=O)Nc5ccccn5)n4n3)CC2)c1 | 7.5* | i | i | i | i | i | i | i | i
O=C(Cn1nnc2ccccc21)NCc1ccccc1 | 7.2* | i | i | i | i | i | i | i | i
CCCN1C(=O)/C(=C/c2ccc(C)s2)SC1=Nc1ccc(OC)cc1 | i | i | i | i | i | · | · | · | ·
O=C(CCc1nc(-c2ccccc2)c(-c2ccccc2)o1)OCc1ccc(Br)cc1 | 20* | i | i | i | i | i | i | i | i
CCCCCOc1ccc(/C=C/c2c([N+](=O)[O-])c(=O)n(C)c(=O)n2C)cc1 | i | i | i | i | i | · | · | · | ·
COc1c(F)c(F)c(C(=O)Nc2ccc(N3CCN(C(C)=O)CC3)c(Cl)c2)c(F)c1F | i | i | i | i | i | · | · | · | ·
Cc1ccc(C(=O)NC2CCN(CC(=O)NCc3cccs3)CC2)cc1 | i | i | i | i | i | · | · | · | ·
Fc1ccc(-c2csc(NC3=NCCC3)n2)cc1 | 12* | i | i | i | i | i | i | i | i
O=C(Nc1nccs1)C1C2/C=C\CCCCC21 (stereo unspecified) | 12* | i | i | i | i | i | i | i | i
SMILES | MrgX1 PAM | MrgX1 antagonist | RGS4 pot | RGS4 inh | MrgX1 agonist | MrgX1 allo conf | HEK293 Ca flux | HEK293 Ca counter | HEK293 Ca cntr2
NC(=O)c1oc2ccccc2c1NC(=O)CN1CCCCC1 | 9.1* | i | i | i | i | 9.3%* | i | i | i
c1ccc(-c2nc3nc4ccccc4nc3n2CC2CCCO2)cc1 (stereo unspecified) | 7* | i | i | i | i | i | i | i | i
CCOC(=O)c1c(-c2ccsc2)csc1N | 8.6* | i | i | i | i | i | i | i | i
CC(=O)N1CCSc2ccc(S(=O)(=O)NCCc3ccc(C)cc3)cc21 | 6.9* | i | i | i | i | i | i | i | i
Brc1ccc(Nc2nc(-c3cccnc3)cs2)cc1 | i | i | i | i | i | · | · | · | ·
CC(=O)OCC(=O)Nc1ccc([N+](=O)[O-])cc1Cl | i | i | i | i | i | · | · | · | ·
CCC(c1nnc(SCC(=O)NCCc2ccc(Cl)cc2Cl)o1)N(C)C (stereo unspecified) | i | i | i | i | i | · | · | · | ·
Cc1cc(/C=C\c2nc(O)c([N+](=O)[O-])c(=O)[nH]2)c(C)n1-c1ccccc1 | i | i | i | i | i | · | · | · | ·
Cc1nc(=O)c(-c2ccccc2)c(C)n1-c1ccc(S(N)(=O)=O)cc1 | i | i | i | i | i | · | · | · | ·
C=C(C)COc1ccc2c(C)c(CCC(=O)N3C[C@H]4C[C@@H](C3)c3cccc(=O)n3C4)c(=O)oc2c1 | 28* | i | i | i | i | i | i | i | i
Nc1c2c(nc3ccc(Br)cc13)N(Cc1ccccc1)CC2 | 8.3* | i | i | i | i | i | i | i | i
Oc1ccccc1-c1cc(-c2ccc3c(c2)OCCO3)n[nH]1 | 6.9* | i | i | i | i | i | i | i | i
